Assay results as given in PMC9435035 (ACS Omega, 2022).
Values belong to the molecule of their own block, whether it stands above or below them.

Assays:
α-glucosidase = α-glucosidase (Saccharomyces cerevisiae, UniProt P53341); test: α-glucosidase inhibitory activity; type: biochemical; conditions: read-out: glucosidase inhibition IC50 ± SEM; mean ± SEM
[1] = system: streptozotocin-induced diabetic Wistar rats; test: serum profile; type: in vivo, Wistar albino rats; conditions: STZ-diabetic rats; for (ALP) IU / (SGOT) IU / (SGPT) IU: serum
Method in brief: (§1)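 STZ-diabetic Wistar rats (n = 8 per group) received test compound at 10 or 20 mg/kg p.o., or glibenclamide 500 μg/kg p.o., once daily for 28 days; controls received vehicle. On day 28, rats were anesthetised with pentobarbital sodium (35 mg/kg) and blood was drawn by cardiac puncture. Serum ALP, SGPT, SGOT, LDL, HDL, TG, total cholesterol, creatinine and insulin were measured. Means ± SEM, one-way ANOVA with Dunnett's test.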

[2] = system: streptozotocin-induced diabetic Wistar rats; test: antidiabetic activity: blood glucose in STZ-induced diabetes; type: in vivo, Wistar albino rats
Method in brief: (§2)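 Male Wistar albino rats (170–200 g, 8–10 weeks), fasted overnight, given STZ 50 mg/kg i.p. in 0.1 M citrate buffer, then 10% glucose for 3 days. Tail-vein glucose by glucometer at 72 h; >250 mg/dL counted as diabetic. Body weight and blood glucose on days 1, 7, 14, 21 and 28. Means ± SEM, one-way ANOVA with Dunnett's test.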

[3] = body weight of STZ-induced diabetic rats; type: in vivo, Wistar albino rats; conditions: for body weight, day 1: day 1, in g (unit assumed); for body weight, day 7: day 7, in g (unit assumed); for body weight, day 14: day 14, in g (unit assumed); for body weight, day 21: day 21, in g (unit assumed); for body weight, day 28: day 28, in g (unit assumed)
Method in brief: as §2

Balb/C mice = test: acute toxicity study in mice; type: in vivo
Method in brief: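 Two-phase modified Lorke protocol in Balb/C mice (20–25 g), four per group. Phase 1: control given Tween-80 (2%); other groups received oral test compound at 100, 500 or 1000 mg/kg. Phase 2: oral doses of 1250, 1500 and 2000 mg/kg. Animals observed for the first 24 h, then daily for 2 weeks for diarrhea, convulsions, lethargy, sleeping, salivation and tremors, with mortality monitored.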

[4] = system: overnight fasted normal rats; test: oral glucose tolerance test; type: in vivo, Wistar albino rats; conditions: OGTT, glucose 3 g/kg oral
[5] = system: streptozotocin-induced diabetic Wistar rats; test: lipid profile in streptozotocin-induced diabetes; type: in vivo, Wistar albino rats; conditions: STZ-diabetic rats; 0.5 mg/kg for 28 days
Method in brief: as §1

Sequence of α-glucosidase (P53341 whole entry): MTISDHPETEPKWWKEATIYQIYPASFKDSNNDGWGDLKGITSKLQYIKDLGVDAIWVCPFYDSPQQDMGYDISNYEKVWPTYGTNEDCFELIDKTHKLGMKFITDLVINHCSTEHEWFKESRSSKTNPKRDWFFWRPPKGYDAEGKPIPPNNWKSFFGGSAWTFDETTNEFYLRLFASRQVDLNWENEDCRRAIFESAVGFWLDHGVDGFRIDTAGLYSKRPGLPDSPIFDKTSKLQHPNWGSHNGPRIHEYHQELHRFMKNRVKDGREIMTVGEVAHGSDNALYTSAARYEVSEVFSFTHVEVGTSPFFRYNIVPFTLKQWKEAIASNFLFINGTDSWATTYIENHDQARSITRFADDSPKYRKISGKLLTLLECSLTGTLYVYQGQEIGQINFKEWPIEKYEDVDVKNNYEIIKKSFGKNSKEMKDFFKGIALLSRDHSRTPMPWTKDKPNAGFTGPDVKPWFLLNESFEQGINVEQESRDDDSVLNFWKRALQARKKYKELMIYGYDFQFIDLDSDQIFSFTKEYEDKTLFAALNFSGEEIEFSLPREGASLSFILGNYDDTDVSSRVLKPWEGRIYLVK

IC50 (α-glucosidase): 6.28 ± 0.71 µM
Molecule: 2-(3-Methoxy-4-propoxyphenyl)-4-(p-tolyl)-2,3-dihydrobenzo[b][1,5]thiazepine [5B]

Molecule: 4-(4-(p-Tolyl)-2,3-dihydrobenzo[b][1,5]thiazepin-2-yl)benzoic acid [7B]
insulin level ([1]; 10 mg/kg for 28 days): 0.621 ± 0.37 ng/mL | serum creatinine ([1]; 10 mg/kg for 28 days, 10 mg/kg): 0.85 ± 0.37 mg/dL | (ALP) IU ([1]; 10 mg/kg for 28 days, 10 mg/kg): 217.14 ± 4.61 IU | (SGOT) IU ([1]; 10 mg/kg for 28 days, 10 mg/kg): 26.71 ± 1.91 IU | (SGPT) IU ([1]; 10 mg/kg for 28 days, 10 mg/kg): 27.07 ± 2.77 IU | insulin level ([1]; 20 mg/kg for 28 days): 0.639 ± 0.29 ng/mL | serum creatinine ([1]; 20 mg/kg for 28 days, 20 mg/kg): 0.79 ± 0.31 mg/dL | (ALP) IU ([1]; 20 mg/kg for 28 days, 20 mg/kg): 209.01 ± 4.29 IU | (SGOT) IU ([1]; 20 mg/kg for 28 days, 20 mg/kg): 23.08 ± 2.11 IU | (SGPT) IU ([1]; 20 mg/kg for 28 days, 20 mg/kg): 23.91 ± 2.21 IU | IC50 (α-glucosidase): 3.96 ± 0.42 µM | blood glucose level, day 1 ([2]; 10 mg/kg p.o. once daily): 377.08 ± 5.01 mg/dL | blood glucose level, day 7 ([2]; 10 mg/kg p.o. once daily): 290.20 ± 4.93 mg/dL | blood glucose level, day 14 ([2]; 10 mg/kg p.o. once daily): 215.76 ± 5.03 mg/dL | blood glucose level, day 21 ([2]; 10 mg/kg p.o. once daily): 153.19 ± 4.66 mg/dL | blood glucose level, day 28 ([2]; 10 mg/kg p.o. once daily, day 28): 136.51 ± 5.19 mg/dL | blood glucose level, day 1 ([2]; 20 mg/kg p.o. once daily): 374.21 ± 4.12 mg/dL | blood glucose level, day 7 ([2]; 20 mg/kg p.o. once daily): 238.39 ± 5.11 mg/dL | blood glucose level, day 14 ([2]; 20 mg/kg p.o. once daily): 171.44 ± 4.98 mg/dL | blood glucose level, day 21 ([2]; 20 mg/kg p.o. once daily): 134.20 ± 5.03 mg/dL | blood glucose level, day 28 ([2]; 20 mg/kg p.o. once daily, day 28, 20 mg/kg): 112.97 ± 4.56 mg/dL | body weight, day 1 ([3]; 10 mg/kg): 191.1 ± 4.07 | body weight, day 7 ([3]; 10 mg/kg): 188.2 ± 4.57 | body weight, day 14 ([3]; 10 mg/kg): 185.6 ± 4.90 | body weight, day 21 ([3]; 10 mg/kg): 184.1 ± 4.71 | body weight, day 28 ([3]; 10 mg/kg): 183.7 ± 4.32 | body weight, day 1 ([3]; 20 mg/kg): 188.9 ± 4.67 | body weight, day 7 ([3]; 20 mg/kg): 190.8 ± 4.21 | body weight, day 14 ([3]; 20 mg/kg): 188.1 ± 4.62 | body weight, day 21 ([3]; 20 mg/kg): 185.2 ± 3.91 | body weight, day 28 ([3]; 20 mg/kg): 186.1 ± 4.58 | mortality (Balb/C mice; maximum oral dose of 2000 mg/kg (b.w.)): no mortality | toxic effects (diarrhea, convulsions, lethargy, sleeping, salivation, tremor) (Balb/C mice; oral up to 2000 mg/kg, observed daily for 2 weeks): no toxic effects | blood glucose level, 0 min ([4]; dose 10 mg/kg): 104.01 ± 4.97 mg/dL | blood glucose level, 30 min ([4]; dose 10 mg/kg): 120.71 ± 5.01 mg/dL | blood glucose level, 60 min ([4]; dose 10 mg/kg): 120.90 ± 4.54 mg/dL | blood glucose level, 90 min ([4]; dose 10 mg/kg): 116.52 ± 4.11 mg/dL | blood glucose level, 120 min ([4]; dose 10 mg/kg): 109.25 ± 4.91 mg/dL | blood glucose level, 0 min ([4]; dose 20 mg/kg): 103.88 ± 4.04 mg/dL | blood glucose level, 30 min ([4]; dose 20 mg/kg): 117.41 ± 4.70 mg/dL | blood glucose level, 60 min ([4]; dose 20 mg/kg): 114.22 ± 4.97 mg/dL | blood glucose level, 90 min ([4]; dose 20 mg/kg): 117.01 ± 4.66 mg/dL | blood glucose level, 120 min ([4]; dose 20 mg/kg): 108.91 ± 4.87 mg/dL

Molecule: COc1ccc(Cl)cc1C(=O)NCCc1ccc(S(=O)(=O)NC(=O)NC2CCCCC2)cc1 [glibenclamide, reference compound]
insulin level ([1]; 0.5 mg/kg for 28 days): 0.754 ± 0.33 ng/mL | serum creatinine ([1]; 0.5 mg/kg for 28 days): 0.57 ± 0.23 mg/dL | (ALP) IU ([1]; 0.5 mg/kg for 28 days): 185.32 ± 5.71 IU | (SGOT) IU ([1]; 0.5 mg/kg for 28 days): 20.68 ± 2.01 IU | (SGPT) IU ([1]; 0.5 mg/kg for 28 days): 19.63 ± 2.11 IU | blood glucose level, day 1 ([2]; 0.5 mg/kg p.o.): 352.28 ± 4.11 mg/dL | blood glucose level, day 7 ([2]; 0.5 mg/kg p.o.): 231.12 ± 4.29 mg/dL | blood glucose level, day 14 ([2]; 0.5 mg/kg p.o.): 151.43 ± 4.09 mg/dL | blood glucose level, day 21 ([2]; 0.5 mg/kg p.o.): 118.87 ± 4.03 mg/dL | blood glucose level, day 28 ([2]; 0.5 mg/kg p.o., day 28): 101.68 ± 4.19 mg/dL | HDL [5]: 65.90 ± 2.71 mg/dL | LDL [5]: 96.12 ± 4.31 mg/dL | TG [5]: 105.43 ± 4.31 mg/dL | total CH [5]: 122.09 ± 4.89 mg/dL | body weight, day 1 ([3]; 0.5 mg/kg): 187.4 ± 4.57 | body weight, day 7 ([3]; 0.5 mg/kg): 190.2 ± 3.98 | body weight, day 14 ([3]; 0.5 mg/kg): 177.1 ± 4.21 | body weight, day 21 ([3]; 0.5 mg/kg): 183.7 ± 4.33 | body weight, day 28 ([3]; 0.5 mg/kg): 185.1 ± 4.48 | blood glucose level, 0 min ([4]; dose 0.5 mg/kg): 102.03 ± 4.22 mg/dL | blood glucose level, 30 min ([4]; dose 0.5 mg/kg): 103.92 ± 5.01 mg/dL | blood glucose level, 60 min ([4]; dose 0.5 mg/kg): 108.71 ± 4.21 mg/dL | blood glucose level, 90 min ([4]; dose 0.5 mg/kg): 101.86 ± 4.21 mg/dL | blood glucose level, 120 min ([4]; dose 0.5 mg/kg): 104.12 ± 4.67 mg/dL
